# Screening results as filed in PubChem.
# PDI turbidity = inhibitors of human protein disulfide isomerase. P07237. inhibition, % at 10 µM. AID 588391. 350,000 compounds, 0.052% hits. PDI insulin aggregation turbidity, A650, 90 min;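 active = mean inhibition across replicates of 30% or more, whatever share of single replicates reach that level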
# S100A4 inh HTS = S100A4-myosin IIA interaction inhibition | S100A4/TAMRA-MyoIIA peptide fluorescence polarization | inhibition, % at 10.7 µM | 360,000 compounds, 0.14% hits | AID 652163;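 active = mean inhibition of at least 70% across replicates, with every replicate also reaching that level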
#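 System – human S100A4 monomer protein, biochemical binding assay · Buffer or medium – Calcium-containing HEPES buffer, pH 7.2 · Timing – 5 min between mix addition and reading · Also added – TAMRA-labelled myosin IIA heavy-chain peptide probe, 5 nM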
# FGF22 binding = FGF22 (human) thermal shift binding. Q9HCT0. recombinant FGF22 thermal shift, SYPRO orange fluorescence; percent of sucrose octasulfate shift, DMSO zero. activity (Tm shift, normalised), % at 9.99 µM. 340,000 compounds, 1.5% hits;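 active = mean Tm shift, scaled 0 neutral to 100 positive control, at about 1.3% or above, every replicate too, limit read from the data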
# ERAP1 HTS inh = inhibitors of human ERAP1 aminopeptidase | recombinant ERAP1, Leu-AMC fluorescence, 60 min | inhibition, % at 10.7 µM | 340,000 compounds, 0.15% hits;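 active = mean replicate inhibition of at least 30%, or all replicates individually reaching that 30% level; inactive = mean below 30% and not every replicate reaching it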;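 note: 0% = neutral control wells and 100% = L-leucinethiol positive control wells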
# ERp5 inh = ERp5 (human) disulfide isomerase inhibition. Q15084. ERp5 insulin aggregation, absorbance 650 nm, 90 min. inhibition, % at 9.99 µM. 350,000 compounds, 0.05% hits;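 active = mean replicate inhibition above about 25%, with every replicate also reaching it, limit read from the data, passing the limit was not always enough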
# * marks the source's active call; other numbers are inactive results; ? = inconclusive; . = not tested or not shown. The entries come from a sample that favours hits as a whole.
SMILES,PDI turbidity,S100A4 inh HTS,FGF22 binding,ERAP1 HTS inh,ERp5 inh
CC(=O)Oc1cccc(C2=CC(=O)CC(C)(C)C2=O)c1,-3,7,0,7,-4
CCCN1[C@@H]2Cn3c(ccc(-c4ccccc4)c3=O)[C@H]1[C@@H](C(=O)NCCc1cn(C)cn1)[C@@H]2CO,.,-4,0,1,-4
CC(C)Cn1c2c(c(=O)[nH]c1=O)C(NS(=O)(=O)c1ccc(Cl)cc1)(C(F)(F)F)C(=O)N2 (configuration not stated),2,1,0,-3,-6
CCC(=O)N1[C@H](CO)[C@H](c2ccccc2)[C@H]1CN(CC)C(=O)c1ccccc1,.,-3,0,0,7
CCCCCC[n+]1ccccc1/C=C/c1ccc(N(C)C)cc1,-8,93*,0,13,-6
Cc1[nH]nc2c1C(c1cccs1)C1=C(CCCC1=O)N2 (configuration not stated),-1,-3,43*,2,2
COc1cc2c(cc1OC)C(c1ccc3c(c1)OCO3)CC(=O)N2 (configuration not stated),5,0,0,-4,4
Cc1ccnc(NC2CCCCC2)c1,-9,-4,44*,-1,4
Cn1c(O)c(/C=C2\C=Nc3ccccc32)sc1=Nc1ccc(C(=O)O)cc1,54*,-4,0,2,-1
CC1CN(S(=O)(=O)c2ccc(C(=O)Nc3nc(-c4cc5ccccc5o4)cs3)cc2)CC(C)O1 (configuration not stated),-4,0,44*,-2,1
O=C1CCCC/C1=C\Nc1ccc(Cl)cn1,-2,.,.,.,.
COc1ccc(Br)c(C(=O)N2CCCC2(C)C(=O)NCC(C)C)c1 (configuration not stated),6,-3,0,-12,3
CC(C)(C)[C@H]1COC(=O)[C@H](NC(=O)OCC2c3ccccc3-c3ccccc32)C/C=C\C[C@@H](CC(=O)N[C@@H](CO)Cc2ccccc2)C(=O)N1,-16,-2,0,-2,1
CC(C)C#Cc1ccc2c(c1)O[C@H](CN(C)C(=O)C1CC1)[C@H](C)CN([C@@H](C)CO)S2(=O)=O,.,-2,0,1,-2
CC(=O)c1nn(-c2cccc(Br)c2)cc1C(=O)c1ccc2ccccc2c1,-35,.,.,.,.
CC(C)CNc1ncnc2[nH]ncc12,3,-1,44*,2,-2
Cc1ccc(OCCCNCCO)c(Br)c1,4,.,.,.,.
COc1ccc(OCC(=O)NNC(=O)C(=O)Nc2ccc(C)cc2)cc1,-2,3,0,6,4
C[C@@H]1CN([C@H](C)CO)C(=O)c2c(c3ccccc3n2C)-c2ccccc2CO[C@H]1CN(C)S(=O)(=O)c1ccccc1,.,131*,0,-6,-3
OCCC1CN(Cc2cccn2-c2ccccn2)CCN1C1CCCCC1 (configuration not stated),?,3,44*,2,-6
CC(C)(C)NC(=O)CN(Cc1cccs1)C(=O)CNS(=O)(=O)c1ccc(F)cc1,3,2,43*,1,-3
CC1CCC2(CC1)NC(=O)N(CC(=O)Nc1cccnc1Cl)C2=O (configuration not stated),2,-10,0,3,-1
CC[n+]1c(C)sc2c3ccsc3ccc21,-4,-17,43*,12,2
COc1cc2ccc(=O)oc2c(O[C@@H]2O[C@H](CO)[C@@H](O)[C@H](O)[C@H]2O)c1O,2,1,0,59*,8
CCOc1ccc(Nc2nc(N)nc(CN3CCN(c4ccccc4F)CC3)n2)cc1,0,1,44*,-3,0
SMILES,PDI turbidity,S100A4 inh HTS,FGF22 binding,ERAP1 HTS inh,ERp5 inh
O=C(O)c1cccc(N2C(=O)c3cccc(Oc4ccc(Cl)cc4)c3C2=O)c1,8,-4,43*,1,3
COC(=O)CC1C(=O)NCCN1C(=S)Nc1ccccc1Cl (configuration not stated),-1,0,0,-3,-8
COc1ccc(-c2cc3c(nn2)-c2ccccc2C3=O)cc1,5,-3,43*,1,-9
O=C(NCCCNC(=O)c1cc(Cl)ccc1Cl)c1ccco1,0,6,0,-4,0
CCOC(=O)N1CCN(Cc2nc(-c3cccc(C)c3)no2)CC1,5,-2,0,2,-5
O=C(Cn1nnc2c(cnn2-c2ccccc2)c1=O)NCc1cccs1,8,.,.,.,.
COCC(=O)N1C[C@@H](C)[C@@H](OC)CN(C)C(=O)c2ccc(NS(C)(=O)=O)cc2OC[C@H]1C,.,4,0,.,-5
CC(=O)Nc1cccc(NC(=O)CSc2nnc(NC(=O)c3ccco3)s2)c1,-7,-10,1.5*,-20,-1
CC(NC(=O)c1ccccc1)C(=O)N/N=C/c1cccc([N+](=O)[O-])c1 (configuration not stated),4,-3,43*,-4,1
Cn1cccc2[nH]c(=O)nc1-2,-8,-3,0,89*,0
CCOC(=O)C1(Cc2cccc(OC)c2)CCN(Cc2ccccc2OC)CC1,-11,2,43*,-2,-1
COc1ccccc1CNC(=O)C(C)Oc1ccccc1 (configuration not stated),7,5,0,.,-1
O=C(CNC(=O)c1ccccc1F)OCc1nc2ccccc2s1,-7,3,0,1,1
CCC(=O)Nc1ccc2c(c1)OC[C@H](C)N(C(=O)CC1CC1)C[C@H](C)[C@H](OC)CN(C)C2=O,.,96*,-1,1,-1
O=C(Nc1ccccc1F)C(c1ccccc1)c1ccccc1,-3,1,.,-3,-6
CCc1ccc(-c2cn3c(n2)SCC3)cc1,1,9,43*,4,-3
O=S(=O)(c1ccc(F)cc1)N1C[C@@H]2[C@H](c3ccccc31)[C@H](CO)N2Cc1ccccc1Cl,.,1,-1,3,0
O=C(CCS(=O)(=O)c1ccccc1)Nc1ccc(S(=O)(=O)Nc2nccs2)cc1,3,0,43*,2,0
CCC1(C)N=C(N)Nc2nc3cc(C)c(C)cc3n21 (configuration not stated),-2,3,0,1,3
CN(C)c1ccc(C=c2c3ccccc3n3c2cc(-c2ccccc2)[n+]3C)cc1,-18,34,-1,12,-5
O=Cc1c(Cl)nc2ccccn12,-3,4,0,-6,5
CCOC(=O)C1=C(O)C(=O)N(Cc2cccnc2)C1c1ccc(C)cc1 (configuration not stated),-6,-1,44*,-4,-1
Cc1cc(Cl)ccc1OCC(=O)NCC(=O)N/N=C/c1ccco1,11,1,43*,1,-9
CC1CCCC/C1=N\NC(=S)NCCc1ccccc1 (configuration not stated),4,1,0,5,-6
Cc1ccc(Nc2nc(N)c3ccccc3n2)cc1Cl,0,1,2.2*,-33,0
O=c1cc(-c2ccc(O)c(-c3c(O)cc(O)c4c(=O)cc(-c5ccc(O)cc5)oc34)c2)oc2cc(O)cc(O)c12,-6,2,45*,6,0
CN1C(=O)NC(c2ccccc2[N+](=O)[O-])C2=C1CC(C)(C)CC2=O (configuration not stated),3,-3,0,2,2
